GI50 data for 63 compounds are collected here from ChEMBL document CHEMBL1240409, “Design, synthesis and evaluation of (E)-alpha-benzylthio chalcones as novel inhibitors of BCR-ABL kinase” (Bioorg Med Chem, 2010).

The subject of one test is DU-145. Nature of the test: Growth inhibition of human DU145 cells after 96 hrs by trypan blue exclusion assay. It is filed as functional. The conditions noted are these: DU-145, 96 h.
In the next test the test system is K562. Nature of the test: Growth inhibition of human K562 cells expressing p210Bcr/Abl after 96 hrs by trypan blue exclusion assay. It counts as functional, cell-based. Particulars: K562, 96 h. Put shortly: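 K562 cells were kept in RPMI with 10% FBS and penicillin–streptomycin at 37 °C under 5% CO2. Cells were seeded at 1 × 10^5 cells/mL with a range of compound concentrations, using DMSO as the negative control. After 96 h, viability was counted by Trypan blue exclusion and expressed as percent of DMSO control to derive GI50.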

Some results are limits rather than exact numbers.

For the compound `O=C(/C(=C\c1ccc(O)cc1O)Sc1ccccc1Br)c1ccc(Br)cc1`, the GI50 with DU-145 and in the test with K562 was 50 µM in each case.

In the case of `O=C(/C(=C\c1ccc(Cl)cc1)Sc1ccc(Cl)cc1)c1ccc(Cl)cc1`, the GI50 in the test with DU-145 and in the test on K562 was 1 µM in each case.

As to `COc1cc(OC)c(/C=C(/SCc2ccc(Cl)c(Cl)c2)C(=O)c2ccc(Cl)cc2)c(OC)c1`, the 50% growth inhibitory concentration (GI50) with DU-145 and in the test with K562 was 10 µM in each case.

As to `O=C(/C(=C\c1ccc(O)cc1O)Sc1ccc(Br)cc1)c1ccc(Cl)cc1`, the figures for the GI50 in the test on DU-145 and in the test on K562 were 50 µM and 25 µM, respectively.

Turning to `Cc1ccc(CS/C(=C/c2sccc2C)C(=O)c2ccc(Cl)cc2)cc1`, the GI50 in the test with DU-145 and in the test with K562 was 10 µM each time.

With `O=C(/C(=C\c1ccc(Br)c([N+](=O)[O-])c1)Sc1ccc(Br)cc1)c1ccc(Br)cc1`, the GI50 with DU-145 and in the test on K562 was 1 µM in each case.

With `O=C(/C(=C\c1ccc(O)c([N+](=O)[O-])c1)SCc1ccc(Br)cc1)c1ccc(Cl)cc1Cl`, the GI50 in the test with DU-145 is 10 µM; in the test on K562 it was 1 µM.

As for `Cc1ccc(CS(=O)(=O)/C(=C/c2cc(C)ccc2C)C(=O)c2ccc(Cl)cc2)cc1`, the concentration for 50% growth inhibition (GI50) in the test with DU-145 and with K562 was 1 µM in each case.

For the compound `O=C(/C(=C\c1cc(Cl)c(O)c(Cl)c1)S(=O)(=O)Cc1ccc(Br)cc1)c1ccc(Br)cc1`, the GI50 in the test with DU-145 and in the test on K562 was 25 µM each time.

On to `Cc1ccc(CS/C(=C/c2cc(C)ccc2C)C(=O)c2ccc(Cl)cc2)cc1`, for which the GI50 in the test with DU-145 and with K562 was 10 µM throughout.

In the case of `O=C(/C(=C\c1ccc(F)cc1C(F)(F)F)SCc1ccc(F)cc1)c1ccc(Br)cc1`, the 50% growth inhibitory concentration (GI50) with DU-145 and in the test with K562 was 10 µM each time.

Regarding `Cc1ccc(CS/C(=C/c2ccc(Cl)cc2)C(=O)c2ccc(Cl)cc2)cc1`, the results for the GI50 in the test on DU-145 and in the test on K562 were 10 µM and 1 µM, respectively.

With `O=C(/C(=C\c1ccc(O)c([N+](=O)[O-])c1)SCc1ccc(Br)cc1)c1ccc([N+](=O)[O-])cc1`, the GI50 in the test with DU-145 and with K562 was 10 µM in each case.

As to `Cc1ccc(CS/C(=C/c2ccc(F)c(C)c2)C(=O)c2ccc(Cl)cc2)cc1`, the GI50 turned out to be 25 µM in the test with DU-145 and 10 µM with K562.

On to `O=C(/C(=C\c1ccc(O)c([N+](=O)[O-])c1)S(=O)(=O)Cc1ccc(Br)cc1)c1ccc(Br)cc1`, for which the results for the concentration for 50% growth inhibition (GI50) with DU-145 and in the test on K562 were 10 µM and 1 µM, respectively.

Take `Cc1ccc(S/C(=C/c2sccc2C)C(=O)c2ccc(Br)cc2)cc1`: the GI50 in the test on DU-145 and in the test with K562 was 50 µM each time.

For `Cc1ccc(CS/C(=C/c2ccccc2F)C(=O)c2ccc(Cl)cc2)cc1`, the GI50 with DU-145 came out at 10 µM; in the test with K562 it was 1 µM.

With `O=C(/C(=C\c1ccc(Oc2ccccc2)cc1)SCc1ccccc1Cl)c1ccc(Cl)cc1`, the 50% growth inhibitory concentration (GI50) with DU-145 and in the test with K562 was 1 µM throughout.

As to `O=C(/C(=C\c1ccc(O)c([N+](=O)[O-])c1)SCc1ccc(Br)cc1)c1ccc(Br)cc1`, the concentration for 50% growth inhibition (GI50) in the test on DU-145 and in the test with K562 was 10 µM each time.

Take `Cc1ccsc1/C=C(/SCc1ccc(Cl)cc1)C(=O)c1ccc(Br)cc1`: the GI50 with DU-145 and in the test on K562 was 25 µM throughout.

In the case of `COc1ccc(/C=C(/SCc2ccc(F)cc2)C(=O)c2ccc(Cl)cc2)c(OC)c1OC`, the GI50 in the test on DU-145 and in the test on K562 was 10 µM each time.

On to `COc1ccc(S/C(=C/c2ccc(C)s2)C(=O)c2ccc(Cl)cc2)cc1`, for which the GI50 with DU-145 and in the test with K562 was 50 µM throughout.

`O=C(/C(=C\c1ccc(Br)cc1)SCc1ccc(F)cc1)c1ccc(Cl)cc1`: the 50% growth inhibitory concentration (GI50) was found to be 9 µM in the test with DU-145 and 1 µM in the test on K562.

As to `O=C(/C(=C\c1cc(I)c(O)c(I)c1)SCc1ccc(Br)cc1)c1ccc(Br)cc1`, the GI50 in the test with DU-145 and in the test with K562 was 1 µM each time.

Regarding `Cc1ccc(S/C(=C/c2ccc(Cl)cc2Cl)C(=O)c2ccc(Cl)cc2)cc1`, the GI50 with DU-145 and in the test with K562 was 10 µM in each case.

For `CN(C)c1ccc(/C=C(/SCc2ccc(F)cc2)C(=O)c2ccc(C(=O)O)cc2)cc1`, the 50% growth inhibitory concentration (GI50) with DU-145 and in the test on K562 was 10 µM each time.

With `Cc1ccc(CS/C(=C/c2ccc(N(C)C)cc2)C(=O)c2ccc(Cl)cc2)cc1`, the results for the GI50 in the test on DU-145 and with K562 were more than 100 µM and 15 µM, respectively.

Consider `O=C(/C(=C\c1ccc([N+](=O)[O-])c(O)c1)S(=O)(=O)c1ccc(Br)cc1)c1c(F)c(F)c(F)c(F)c1F`, for which the GI50 in the test with DU-145 and with K562 was 1 µM throughout.

For the compound `O=C(/C(=C\c1c[nH]c2ccccc12)S(=O)(=O)Cc1ccc(F)cc1)c1ccc(Cl)cc1`, the 50% growth inhibitory concentration (GI50) in the test with DU-145 and in the test on K562 was 50 µM each time.

Take `Cc1ccc(C)c(/C=C(\C(=O)c2ccc(Cl)cc2)S(=O)(=O)c2ccc(Br)cc2)c1`: the GI50 in the test with DU-145 and in the test with K562 was 1 µM in each case.

Consider `O=C(/C(=C\c1ccc(O)cc1)SCc1ccc(Cl)cc1)c1ccc(Cl)cc1`, for which the GI50 with DU-145 turned out to be 10 µM; in the test on K562 it was 1 µM.

As to `O=C(/C(=C\c1ccc(Cl)cc1Cl)S(=O)(=O)c1ccc(Br)cc1)c1ccc(Br)cc1`, the GI50 in the test on DU-145 came out at 10 µM; with K562, 1 µM.

For the compound `O=C(C(=Cc1ccc(Br)cc1)S(=O)(=O)Cc1ccc(I)cc1)c1ccc(Br)cc1`, the GI50 with DU-145 and in the test with K562 was more than 50 µM throughout.

Consider `O=C(/C(=C\c1ccccc1OCc1ccccc1)Sc1ccc(F)cc1)c1ccc(Cl)cc1`, for which the GI50 in the test with DU-145 and in the test on K562 was 1 µM throughout.

With `O=C(/C(=C\c1c[nH]c2ccccc12)SCc1ccc(F)cc1)c1ccc(Cl)cc1`, the GI50 in the test on DU-145 and in the test with K562 was 1 µM each time.

Take `Cc1ccc(CS/C(=C/c2c[nH]c3ccc(Br)cc23)C(=O)c2ccc(Cl)cc2)cc1`: the 50% growth inhibitory concentration (GI50) with DU-145 and with K562 was 1 µM in each case.

With `Cc1ccc(CS/C(=C/c2c(O)cc(O)cc2O)C(=O)c2ccc(Cl)cc2)cc1`, the GI50 in the test on DU-145 and with K562 was 50 µM in each case.

For `Cc1ccsc1/C=C(/SCc1ccc(F)cc1)C(=O)c1ccc(Cl)cc1`, the GI50 in the test with DU-145 and in the test on K562 was 50 µM throughout.

Regarding `O=C(/C(=C\c1cc([N+](=O)[O-])ccc1F)S(=O)(=O)Cc1ccc(F)cc1)c1ccc(Br)cc1`, the figures for the GI50 in the test with DU-145 and with K562 were more than 100 µM and 50 µM, respectively.

Turning to `O=C(/C(=C\c1ccc(F)cc1F)Sc1ccc(Br)cc1)c1ccc(Cl)cc1`, the 50% growth inhibitory concentration (GI50) with DU-145 and with K562 was 1 µM throughout.

For the compound `O=C(/C(=C\c1ccccc1OCc1ccccc1)S(=O)(=O)Cc1ccc(F)cc1)c1ccc(Cl)cc1`, the concentration for 50% growth inhibition (GI50) with DU-145 was 10 µM; with K562 it was 1 µM.

Regarding `CC(=O)c1ccc(/C=C(/Sc2ccc(C)cc2)C(=O)c2ccc(Br)cc2)cc1`, the GI50 with DU-145 and with K562 was 50 µM throughout.

As for `CCOc1ccc(/C=C(\C(=O)c2ccc(Cl)cc2)S(=O)(=O)Cc2ccc(F)cc2)cc1OC`, the GI50 was determined as 50 µM in the test with DU-145 and 25 µM in the test on K562.

Regarding `COc1ccsc1/C=C(\C(=O)c1ccc(Br)cc1)S(=O)(=O)Cc1ccc(Cl)cc1`, the 50% growth inhibitory concentration (GI50) was 50 µM in the test with DU-145 and 25 µM in the test on K562.

For the compound `Cc1ccc(CS(=O)(=O)/C(=C/c2ccc(C)s2)C(=O)c2ccc(Cl)cc2)cc1`, the GI50 with DU-145 and in the test on K562 was 25 µM in each case.

With `COc1ccc(/C=C(/Sc2ccc(C)cc2)C(=O)c2ccc(Br)cc2)cc1`, the values for the GI50 with DU-145 and in the test with K562 were 50 µM and 10 µM, respectively.

Consider `CN(C)c1ccc(/C=C(/SCc2ccc(Cl)cc2)C(=O)c2ccc(Br)cc2)cc1`, for which the figures for the GI50 in the test on DU-145 and with K562 were 10 µM and 1 µM, respectively.

As to `COc1ccc2[nH]cc(/C=C(/Sc3ccc(Br)cc3)C(=O)c3ccc(Br)cc3)c2c1`, the GI50 with DU-145 and in the test with K562 was 10 µM throughout.

`O=C(/C(=C\c1ccc([N+](=O)[O-])c(O)c1)SCc1ccc(Br)cc1)c1cc(Cl)ccc1O`: the GI50 in the test with DU-145 and in the test with K562 was 10 µM in each case.

Regarding `N#Cc1ccc(C(=O)/C(=C\c2ccc(O)c([N+](=O)[O-])c2)SCc2ccc(Br)cc2)cc1`, the GI50 with DU-145 and with K562 was 10 µM each time.

Consider `Cc1ccc(S/C(=C/c2c(O)cc(O)cc2O)C(=O)c2ccc(Cl)cc2)cc1`, for which the GI50 with DU-145 and in the test on K562 was more than 100 µM in each case.

As for `Cc1ccc(CS(=O)(=O)/C(=C/c2c[nH]c3ccccc23)C(=O)c2ccc(Cl)cc2)cc1`, the 50% growth inhibitory concentration (GI50) with DU-145 was 25 µM; in the test with K562, more than 100 µM.

For `Cc1ccc(S/C(=C/c2ccc(N(C)C)cc2)C(=O)c2ccc(Br)cc2)cc1`, the GI50 is more than 100 µM in the test on DU-145 and 50 µM with K562.

For `Cc1ccc(CS/C(=C/c2ccc(C)s2)C(=O)c2ccc(Cl)cc2)cc1`, the GI50 with DU-145 and in the test on K562 was 50 µM throughout.

With `O=C(/C(=C\c1c(O)cc(O)cc1O)Sc1ccc(Br)cc1)c1ccc(Cl)cc1`, the GI50 in the test on DU-145 and in the test on K562 was 50 µM throughout.

Consider `O=C(C(=Cc1ccc(Br)cc1)S(=O)(=O)Cc1ccccc1Cl)c1ccc(Cl)cc1`, for which the GI50 in the test with DU-145 and in the test on K562 was 1 µM throughout.

Take `Cc1ccc(S(=O)(=O)/C(=C/c2sccc2C)C(=O)c2ccc(Cl)cc2)cc1`: the GI50 in the test with DU-145 and in the test with K562 was 10 µM each time.

With `O=C(/C(=C\c1ccc(Cl)cc1Cl)Sc1ccc(Br)cc1)c1ccc(Br)cc1`, the GI50 in the test on DU-145 and in the test on K562 was 1 µM in each case.

As to `O=C(/C(=C\c1ccc(F)cc1F)S(=O)(=O)c1ccc(Br)cc1)c1ccc(Br)cc1`, the GI50 stood at 7.5 µM in the test on DU-145 and 1 µM with K562.

As for `O=C(/C(=C\c1c(O)cc(O)cc1O)S(=O)(=O)c1ccccc1Br)c1ccc(Br)cc1`, the concentration for 50% growth inhibition (GI50) in the test on DU-145 and in the test on K562 was 50 µM throughout.

Regarding `COc1ccc(C(=O)/C(=C\c2ccc(Br)cc2)Sc2ccc(F)cc2)cc1`, the GI50 in the test with DU-145 and with K562 was more than 100 µM each time.

`Cc1ccsc1/C=C(/SCc1ccc(F)cc1)C(=O)c1ccc(Br)cc1`: the GI50 was 50 µM in the test on DU-145 and more than 100 µM in the test with K562.

Turning to `Cc1ccc(CS/C(=C/c2ccccc2F)C(=O)c2ccc(Br)cc2)cc1`, the results for the GI50 with DU-145 and with K562 were 10 µM and 1 µM, respectively.
